# From ChEMBL document CHEMBL3994624, “Antimalarial Pyrido[1,2-a]benzimidazoles: Lead Optimization, Parasite Life Cycle Stage Profile, Mechanistic Evaluation, Killing Kinetics, and in Vivo Oral Efficacy in a Mouse Model” (J Med Chem, 2017)
# pIC50: −log10 of the molar value. Active and inactive are the calls of the source. The calls are words filed in the database; no cut-off is given here.
# Legend:
# [1] = test system: Plasmodium falciparum; test: Anti-plasmodial activity against multidrug resistant Plasmodium falciparum K1 by [3H]-hypoxanthine incorporation assay; assay type: functional
# Summary of the method: (§1)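 P. falciparum asexual blood-stage growth inhibition by [3H]hypoxanthine incorporation; chloroquine and artesunate run as reference drugs in every experiment; IC50 given as mean of ≥2 independent experiments.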
# [2] = test system: Plasmodium falciparum; test: Anti-plasmodial activity against chloroquine-sensitive Plasmodium falciparum NF54 by [3H]-hypoxanthine incorporation assay; assay type: functional; summary of the method: as §1
# [3] = test system: CHO; test: Cytotoxicity against CHO cells after by MTT assay; assay type: cell-based; conditions: Cricetulus griseus
# [4] = Selectivity index, ratio of IC50 for CHO cells to IC50 for chloroquine-sensitive Plasmodium falciparum NF54; assay type: toxicity; conditions: hamster, read-out: Ratio IC50
# Summary of the method: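 Selectivity index = IC50 CHO / IC50 PfNF54.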
# [5] = Kinetic solubility of the compound in FaSSIF at pH 6.5 after 2 hrs by shake flask method; assay type: physicochemical; conditions: read-out: Kinetic_solubility
# [6] = Metabolic stability in Balb/c mouse liver microsomes assessed as compound remaining at 1 uM in presence of NADPH after 30 mins by LC-MS/MS analysis; assay type: ADME, microsome; conditions: read-out: Stability
# Summary of the method: (§2)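 Mouse and human liver microsomes; % compound remaining after 30 min.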
# [7] = test system: Plasmodium falciparum; test: Ratio of IC50 for chloroquine-sensitive Plasmodium falciparum NF54 after 24 hrs to IC50 for chloroquine-sensitive Plasmodium falciparum NF54 after 72 hrs; assay type: functional
# [8] = test system: Ferriprotoporphyrin IX; test: Inhibition of beta hematin formation in water/NP40/DMSO solution after 5 hrs
# [9] = test system: Plasmodium falciparum; test: Anti-plasmodial activity against chloroquine-sensitive Plasmodium falciparum NF54 late 4/5 stage gametocytes assessed as reduction in ATP levels after 24 hrs by BacTiter-Glo reagent based bioluminescence assay; assay type: functional; conditions: NF54, 24 h
# [10] = test system: Plasmodium falciparum; test: Ratio of IC50 for chloroquine-sensitive Plasmodium falciparum NF54 early 2/3 stage gametocytes to IC50 for chloroquine-sensitive Plasmodium falciparum NF54 late 4/5 stage gametocytes; assay type: functional
# Summary of the method: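 Early (stage II/III) and late (stage IV/V) gametocytes tested in parallel luciferase reporter assays; stage preference = EG IC50/LG IC50.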
# [11] = test system: Huh-7; test: Cytotoxicity against human HuH7 cells at 1 to 10 uM after 48 hrs by Alamarblue assay; assay type: cell-based; conditions: huh-7, 48 h
# [12] = Metabolic stability in human liver microsomes assessed as compound remaining at 1 uM in presence of NADPH after 30 mins by LC-MS/MS analysis; assay type: ADME, microsome; conditions: read-out: Stability; summary of the method: as §2
# [13] = test system: Plasmodium falciparum; test: Anti-plasmodial activity against chloroquine-sensitive Plasmodium falciparum NF54 late 4/5 stage gametocytes after 48 hrs by luciferin-luciferase reaction based bioluminescence assay; assay type: functional; conditions: NF54, 48 h
# [14] = test system: Plasmodium berghei; test: Antimalarial activity against GFP-fused Plasmodium berghei ANKA infected in mouse assessed as reduction in parasitemia at 50 mg/kg, po administered once daily for 4 days by flow cytometry relative to control; assay type: functional; set-up: scale not given: the % may be the effect or the level left
# Summary of the method: (§3)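 P. berghei-infected mice, 3 per group. Compound formulated in 90/10 Tween80/ethanol (v/v), diluted 10-fold with water, given orally once daily at 4, 24, 48 and 72 h post-infection. Outcomes: % parasitemia reduction versus untreated control, mean survival days, and cured/infected. Mice with <40% reduction euthanized on day 4.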
# [15] = test system: Plasmodium berghei; test: Antimalarial activity against GFP-fused Plasmodium berghei ANKA infected in mouse assessed as mouse mean survival days at 50 mg/kg, po administered once daily for 4 days; assay type: functional
# Summary of the method: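 P. berghei-infected mice (n=3 per dose) dosed orally once daily on 4 consecutive days at 4, 24, 48 and 72 h after infection; compound in 90/10 Tween80/ethanol (v/v) diluted 10-fold with water. Read-outs were % parasitemia reduction, mean survival time in days and cure; mice with <40% parasitemia reduction euthanized on day 4.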
# [16] = test system: Plasmodium berghei; test: Antimalarial activity against GFP-fused Plasmodium berghei ANKA infected in mouse assessed as protection against parasitemia at 50 mg/kg, po administered once daily for 4 days measured 30 days post infection by light microscopy; assay type: functional, organism-based; summary of the method: as §3
# [17] = test system: Plasmodium berghei; test: Antimalarial activity against GFP-fused Plasmodium berghei ANKA liver stage infected in HuH7 cells pretreated for 1 hr followed by parasite infection after 48 hrs by luciferase reporter gene assay; assay type: functional, cell-based; conditions: Huh-7
# [18] = test system: Plasmodium berghei; test: Antimalarial activity against GFP-fused Plasmodium berghei ANKA liver stage infected in HuH7 cells pretreated for 1 hr followed by parasite infection at 1 uM after 48 hrs by luciferase reporter gene assay; assay type: functional, cell-based
# [19] = test system: Ferriprotoporphyrin IX; test: Inhibition of beta hematin formation in ring stage of chloroquine-sensitive Plasmodium falciparum NF54 assessed as decrease in haemozoin level after 36 hrs by UV-vis spectra analysis
# Summary of the method: (§4)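 Synchronized ring-stage parasites treated with increasing drug concentrations, then cellular fractionation. Free haem and haemozoin quantified as iron (fg/cell) and compared with untreated control; significance by p-values; parasite survival overlaid.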
# [20] = test system: Ferriprotoporphyrin IX; test: Inhibition of beta hematin formation in ring stage of chloroquine-sensitive Plasmodium falciparum NF54 assessed as increase in free heme level after 36 hrs by UV-vis spectra analysis; summary of the method: as §4
SMILES,pIC50 [1],pIC50 [2],pIC50 [3],selectivity ratio [4],solubility kinetic at 2 h [5],"remaining at 0.5 h, 1 µM [6]",Ratio IC50 [7],pIC50 [8],pIC50 [9],Ratio IC50 [10],Activity [11],"remaining at 0.5 h, 1 µM [12]",pIC50 [13],Activity [14],MSD [15],Activity [16],pIC50 [17],Activity [18],inhibition [19],inhibition [20]
N#Cc1c(-c2ccc(C(F)(F)F)cc2)cc(NCCN2CCC(O)C2)n2c1nc1ccccc12 (centres undefined),7.52,7.40,5.21,153,< 5 µM,51%,18,–,–,–,–,–,–,–,–,–,–,–,–,–
N#Cc1c(-c2ccc(C(F)(F)F)cc2)cc(NCCn2ccnc2)n2c1nc1ccccc12,6.10,6.41,4.98,27,–,–,1.5 - 2,> 4.35,5.99,1.1,Non-Toxic,–,–,–,–,–,–,–,–,–
CCN(CC)CCCC(C)Nc1cc(-c2ccc(C(F)(F)F)cc2)c(C#N)c2nc3ccccc3n12 (centres undefined),6.40,6.16,5.54,4,85 µM,32%,<1.5,–,5.52,0.7,Non-Toxic,53%,–,–,–,–,–,–,–,–
CCc1nc(N)nc(N)c1-c1ccc(Cl)cc1 [PYRIMETHAMINE],–,–,–,–,–,–,6,–,–,–,–,–,–,–,–,–,–,–,–,–
CCNCCNc1cc(-c2ccc(C(F)(F)F)cc2)c(C#N)c2nc3ccccc3n12,–,–,5.81,13,< 5 µM,97%,<1.5,> 4.35,–,2.4,Non-Toxic,84%,6.21,–,–,–,–,–,–,–
CN1CCC(Nc2cc(-c3ccc(C(F)(F)F)cc3)c(C#N)c3nc4ccccc4n23)CC1,6.00,6.36,5.22,14,< 5 µM,63%,<1.5,–,–,–,–,75%,–,–,–,–,–,–,–,–
CCNCCNc1cc(-c2ccc(C(F)(F)F)cc2)c(C#N)c2nc3cccc(Cl)c3n12,6.59,6.85,5.79,5,10 µM,93%,–,–,–,–,–,89%,–,85%,7 days,inactive,–,–,–,–
CCNCCNc1c(C)c(-c2ccc(C(F)(F)F)cc2)c(C#N)c2nc3ccccc3n12,–,5.89,–,–,< 5 µM,80%,–,–,5.59,0.8,Non-Toxic,85%,–,–,–,–,5.55,Active,–,–
N#Cc1c(-c2ccc(C(F)(F)F)cc2)cc(NC2CCNCC2)n2c1nc1ccccc12,6.09,6.44,4.78,46,–,65%,–,–,5.94,1.6,Non-Toxic,99%,–,–,–,–,5.48,Active,–,–
CCNCCNc1cc(-c2ccc(F)cc2)c(C#N)c2nc3ccccc3n12,6.27,6.48,4.94,35,–,–,–,–,5.75,2.1,Non-Toxic,–,–,–,–,–,–,–,–,–
COc1cc(NC(C)CCCN)c2ncccc2c1 (centres undefined) [PRIMAQUINE],–,–,–,–,–,–,–,–,–,–,–,–,–,–,–,–,5.07,–,–,–
CCNCCNc1cc(-c2ccc(Cl)c(Cl)c2)c(C#N)c2nc3ccccc3n12,6.92,6.96,5.81,14,–,65%,–,> 4.35,6.23,1.2,Non-Toxic,60%,–,–,–,–,–,–,Dose-dependent effect,Dose-dependent effect
CCNCCNc1cc(C2CCCCC2)c(C#N)c2nc3ccccc3n12,6.17,6.33,5.50,7,10 µM,42%,–,–,6.34,3.3,Non-Toxic,–,–,–,–,–,–,–,–,–
CCNCCNc1cc(C2CCCC2)c(C#N)c2nc3ccccc3n12,6.09,6.08,5.42,5,–,–,–,–,6.17,1.7,Non-Toxic,–,–,–,–,–,–,–,–,–
CCNCCNc1cc(-c2ccc(Cl)cc2)c(C#N)c2nc3ccccc3n12,6.37,6.18,5.02,15,–,–,–,–,6.16,1.5,Non-Toxic,–,–,–,–,–,–,–,–,–
O=C1C(O)=C([C@H]2CC[C@H](c3ccc(Cl)cc3)CC2)C(=O)c2ccccc21 [ATOVAQUONE],–,–,–,–,–,–,–,–,–,–,–,–,–,–,–,–,9.00,–,–,–
CCNCCNc1cc(-c2ccc(C(F)(F)F)cc2)c(C#N)c2nc3cc(Cl)ccc3n12,7.52,7.52,5.06,362,–,75%,1.5 - 2,> 4.35,–,1.1,Non-Toxic,87%,6.09,–,–,–,–,–,–,–
CCNCCNc1cc(-c2cccc(F)c2)c(C#N)c2nc3ccccc3n12,6.00,6.42,5.29,13,25 µM,100%,<1.5,–,5.44,1.2,Non-Toxic,89%,–,61%,24 days,–,–,–,–,–
